Source: article PMC3866226 (Molecular pharmaceutics, 2013)
“And” between values parts separate entries of the source, which are not always exact repeats. Equal entries are not always repeated. “Also recorded” adds a separate entry of the source. Bridge positions count the residues as written; N and C are the ends. Square brackets hold non-standard residues; d marks the D form. Peptide text beside a SMILES is read from it.

What was measured:
B16/F1 melanoma cells [1] = experiment: Cellular internalization; type: cell-based, murine; conditions: after 20 min of incubation at 25 °C, acid wash pH 4.5, n=3
Outline: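 Cells at 2.5×10^5/well were grown overnight at 37 °C and washed with binding medium (MEM, 25 mM HEPES pH 7.4, 0.2% BSA, 0.3 mM 1,10-phenanthroline). They were incubated at 25 °C with ~200,000 cpm HPLC-purified radiopeptide for 20–120 min (n=3). Membrane-bound activity was stripped with 40 mM sodium acetate pH 4.5/0.9% NaCl/0.2% BSA. Cells were lysed in 1 N NaOH for 5 min; both fractions were gamma-counted.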

[2] = tested on: B16/F1 melanoma-bearing C57 mice; experiment: Effect of L-lysine co-injection on renal and tumor uptake; type: in vivo, mouse; conditions: 2 h post-injection, 15 mg L-lysine
Outline: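 Groups of 4 tumour-bearing C57 mice received 0.037 MBq radiopeptide mixed with 15 mg L-lysine via injection. Mice were killed at 2 h, and tumours and organs were weighed and gamma-counted. Uptake with versus without L-lysine was compared by unpaired Student's t-test, significance p<0.05.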

[3] = tested on: B16/F1 melanoma-bearing C57 mice; experiment: Urinary metabolites by radio-HPLC; type: in vivo, mouse; conditions: urine at 2 h post-injection of ~3.7 MBq via tail vein
B16/F1 melanoma cells [4] = experiment: Cellular efflux; type: cell-based, murine; conditions: loaded 2 h at 25 °C, then 2 h of incubation in the culture medium
Outline: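 B16/F1 cells were seeded at 2.5×10^5/well and grown overnight at 37 °C. They were loaded with radiopeptide for 2 h at 25 °C and rinsed twice with ice-cold PBS. Release into culture medium was then monitored. At 20, 40, 60, 90 and 120 min, surface-bound and intracellular radioactivity were collected separately and gamma-counted.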

[5] = tested on: B16/F1 melanoma-bearing C57 mice; experiment: Melanoma imaging by small animal SPECT/CT; type: in vivo, mouse; conditions: 2 h post-injection of 7.4 MBq via tail vein
[6] = tested on: B16/F1 melanoma-bearing C57 mice; experiment: Biodistribution in B16/F1 melanoma-bearing C57 mice; type: in vivo, mouse
Outline: (§1)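 Female C57 mice bore subcutaneous right-flank tumours from 1×10^6 B16/F1 cells (~0.2 g at 10 days). Radiopeptide, 0.037 MBq in pH 7.4 saline, went in via tail vein. Groups of 4 were killed at 0.5, 2, 4 and 24 h; tumours and organs were weighed and gamma-counted. Blood was taken as 6.5% body weight. Blockade: co-injected 10 µg (6.1 nmol) unlabeled NDP-MSH, 2 h. Results as %ID/g or %ID, mean ± SD, n=4.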

[7] = as above; type: in vivo, mouse; conditions: female, C57, mouse, iv, 0.037 MBq, total radioactivity
Outline: as §1

SMILES: CC(C)[C@H](NC(=O)[C@@H]1CCCN1C(=O)[C@H](CCCNC(=N)N)NC(=O)[C@H](CS)NC(=O)[C@H](Cc1c[nH]c2ccccc12)NC(=O)[C@H](CCCNC(=N)N)NC(=O)[C@@H](Cc1ccccc1)NC(=O)[C@H](Cc1c[nH]cn1)NC(=O)[C@H](CCC(=O)O)NC(=O)[C@H](CS)NC(=O)[C@H](CS)NC(=O)[C@H](CCCCN)NC(=O)[C@@H]1CC(=O)N[C@@H](CCCNC(=N)N)C(=O)N[C@@H](C(C)C)C(=O)N[C@@H](CC(=O)O)C(=O)N[C@H](Cc2ccc(O)cc2)C(=O)N1)C(N)=O [^99mTc-RVD-Lys-(Arg^11)CCMSH, metal not drawn] (RVD[dY]DKCCEH[dF]RWCRPV-NH2; lactam N-5)
- Activity internalized in the cells (B16/F1 melanoma cells [1]): ~72%
- Reduction of renal uptake by L-lysine co-injection ([2]; versus without L-lysine): 41% and 40–50%
- Effect of L-lysine co-injection on tumor uptake ([2]; p>0.05): didn't affect the tumor uptake; also recorded: without affecting their tumor uptake
- Remained intact in the urine [3]: Approximately 70%
- Transformed to a more hydrophobic compound in the urine [3]: 30%
- Activity remained inside the cells (cellular efflux) (B16/F1 melanoma cells [4]): 70%
- Visualization of flank B16/F1 melanoma lesions by SPECT/CT [5]: clearly visualized
- Renal uptake as % of the renal uptake of ^99mTc-RTD-Lys-(Arg^11)CCMSH ([6]; 0.5 h post-injection): 62%
- Renal uptake as % of the renal uptake of ^99mTc-RTD-Lys-(Arg^11)CCMSH ([6]; 2 h post-injection): 70%
- Uptake ratio Tumor/Blood ([6]; 2 h post-injection, NDP blockade): 2.75
- Renal uptake as % of the renal uptake of ^99mTc-RTD-Lys-(Arg^11)CCMSH ([6]; 4 h post-injection): 70%
- tissue uptake at 0.5 h ([7]; blood): 1.5 ± 0.52 %ID/g
- tissue uptake at 2 h ([7]; blood): 0.49 ± 0.05 %ID/g
- tissue uptake at 4 h ([7]; blood): 0.54 ± 0.45 %ID/g
- tissue uptake at 24 h ([7]; blood): 0.07 ± 0.02 %ID/g
- tissue uptake at 0.5 h ([7]; bone): 1.6 ± 0.73 %ID/g
- tissue uptake at 2 h ([7]; bone): 0.57 ± 0.08 %ID/g
- tissue uptake at 4 h ([7]; bone): 0.54 ± 0.28 %ID/g
- tissue uptake at 24 h ([7]; bone): 0.47 ± 0.05 %ID/g
- tissue uptake at 0.5 h ([7]; brain): 0.15 ± 0.05 %ID/g
- tissue uptake at 2 h ([7]; brain): 0.04 ± 0.01 %ID/g
- tissue uptake at 4 h ([7]; brain): 0.02 ± 0.01 %ID/g
- tissue uptake at 24 h ([7]; brain): 0.03 ± 0.01 %ID/g
- tissue uptake at 0.5 h ([7]; heart): 0.74 ± 0.43 %ID/g
- tissue uptake at 2 h ([7]; heart): 0.26 ± 0.15 %ID/g
- tissue uptake at 4 h ([7]; heart): 0.16 ± 0.03 %ID/g
- tissue uptake at 24 h ([7]; heart): 0.1 ± 0.07 %ID/g
- tissue uptake dose at 0.5 h ([7]; intestines): 1.36 ± 0.27 %ID
- tissue uptake dose at 2 h ([7]; intestines): 1.59 ± 1.08 %ID
- tissue uptake dose at 4 h ([7]; intestines): 0.95 ± 0.3 %ID
- tissue uptake dose at 24 h ([7]; intestines): 0.44 ± 0.22 %ID
- tissue uptake at 0.5 h ([7]; kidneys): 90.2 ± 15.4 %ID/g
- tissue uptake at 2 h ([7]; kidneys): 94 ± 18.3 %ID/g
- tissue uptake at 4 h ([7]; kidneys): 73.9 ± 3.73 %ID/g
- tissue uptake at 24 h ([7]; kidneys): 44.3 ± 12.1 %ID/g
- tissue uptake at 0.5 h ([7]; liver): 1.86 ± 0.17 %ID/g
- tissue uptake at 2 h ([7]; liver): 1.4 ± 0.34 %ID/g
- tissue uptake at 4 h ([7]; liver): 1.59 ± 0.13 %ID/g
- tissue uptake at 24 h ([7]; liver): 1.21 ± 0.26 %ID/g
- tissue uptake at 0.5 h ([7]; lung): 2.01 ± 0.97 %ID/g
- tissue uptake at 2 h ([7]; lung): 0.87 ± 0.4 %ID/g
- tissue uptake at 4 h ([7]; lung): 0.49 ± 0.43 %ID/g
- tissue uptake at 24 h ([7]; lung): 0.19 ± 0.1 %ID/g
- tissue uptake at 0.5 h ([7]; muscle): 11.2 ± 6.02 %ID/g
- tissue uptake at 2 h ([7]; muscle): 0.17 ± 0.1 %ID/g
- tissue uptake at 4 h ([7]; muscle): 0.1 ± 0.07 %ID/g
- tissue uptake at 24 h ([7]; muscle): 0.26 ± 0.02 %ID/g
- tissue uptake at 0.5 h ([7]; pancreas): 0.62 ± 0.25 %ID/g
- tissue uptake at 2 h ([7]; pancreas): 0.1 ± 0.02 %ID/g
- tissue uptake at 4 h ([7]; pancreas): 0.08 ± 0.08 %ID/g
- tissue uptake at 24 h ([7]; pancreas): 0.18 ± 0.07 %ID/g
- tissue uptake at 0.5 h ([7]; skin): 9.59 ± 0.62 %ID/g
- tissue uptake at 2 h ([7]; skin): 0.69 ± 0.18 %ID/g
- tissue uptake at 4 h ([7]; skin): 0.35 ± 0.08 %ID/g
- tissue uptake at 24 h ([7]; skin): 0.42 ± 0.27 %ID/g
- tissue uptake at 0.5 h ([7]; spleen): 0.82 ± 0.43 %ID/g
- tissue uptake at 2 h ([7]; spleen): 0.4 ± 0.1 %ID/g
- tissue uptake at 4 h ([7]; spleen): 0.5 ± 0.15 %ID/g
- tissue uptake at 24 h ([7]; spleen): 0.34 ± 0.06 %ID/g
- tissue uptake at 0.5 h ([7]; stomach): 1.92 ± 0.53 %ID/g
- tissue uptake at 2 h ([7]; stomach): 1.21 ± 0.61 %ID/g
- tissue uptake at 4 h ([7]; stomach): 0.96 ± 0.27 %ID/g
- tissue uptake at 24 h ([7]; stomach): 0.4 ± 0.13 %ID/g
- tissue to tissue ratio at 0.5 h ([7]; tumor / blood): 11.1
- tissue to tissue ratio at 2 h ([7]; tumor / blood): 34.9
- tissue to tissue ratio at 4 h ([7]; tumor / blood): 36.4
- tissue to tissue ratio at 24 h ([7]; tumor / blood): 126
- tissue to tissue ratio at 0.5 h ([7]; tumor / kidneys): 0.19
- tissue to tissue ratio at 2 h ([7]; tumor / kidneys): 0.18
- tissue to tissue ratio at 4 h ([7]; tumor / kidneys): 0.27
- tissue to tissue ratio at 24 h ([7]; tumor / kidneys): 0.2
- tissue to tissue ratio at 0.5 h ([7]; tumor / lung): 8.31
- tissue to tissue ratio at 2 h ([7]; tumor / lung): 19.7
- tissue to tissue ratio at 4 h ([7]; tumor / lung): 40.1
- tissue to tissue ratio at 24 h ([7]; tumor / lung): 46.4
- tissue uptake at 0.5 h ([7]; tumor): 16.7 ± 5.31 %ID/g
- tissue uptake at 2 h ([7]; tumor): 17.1 ± 3.82 %ID/g
- tissue uptake at 4 h ([7]; tumor): 19.6 ± 4.68 %ID/g
- tissue uptake at 24 h ([7]; tumor): 8.81 ± 2.13 %ID/g
- tissue to tissue ratio at 0.5 h ([7]; tumor/liver): 8.98
- tissue to tissue ratio at 2 h ([7]; tumor/liver): 12.2
- tissue to tissue ratio at 4 h ([7]; tumor/liver): 12.3
- tissue to tissue ratio at 24 h ([7]; tumor/liver): 7.28
- tissue to tissue ratio at 0.5 h ([7]; tumor/muscle): 1.48
- tissue to tissue ratio at 2 h ([7]; tumor/muscle): 101
- tissue to tissue ratio at 4 h ([7]; tumor/muscle): 196
- tissue to tissue ratio at 24 h ([7]; tumor/muscle): 33.9
- dose excreted at 0.5 h ([7]; urine): 44.5 ± 3.12%
- dose excreted at 2 h ([7]; urine): 59.2 ± 9.65%
- dose excreted at 4 h ([7]; urine): 67.5 ± 10%
- dose excreted at 24 h ([7]; urine): 76.8 ± 8.21%
